In paper PMC7502533 (ACS chemical biology, 2020):

Experiments:
TFEB = TFEB nuclear accumulation; assay type: cell-based; conditions: for nuclear translocation of TFEB: percentage of cells displaying TFEB nuclear accumulation, biological duplicates
Outline: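 HeLa and Neuro-2a cells were treated with the CPP combined with an endosome-priming small molecule, or with LLOME. TFEB localization was then followed over time until the protein returned to a cytoplasmic distribution.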

[1] = system: Neuro-2a and HeLa cell lines; experiment: Endocytic uptake of AF488-labelled probes by flow cytometry; assay type: cell-based; conditions: AF488-H1 added after reagent treatment, biological duplicates
Chmp1b = Chmp1b recruitment to damaged endosomes; assay type: cell-based
Galectin-3 (Gal3) = experiment: Gal3 recruitment to damaged endosomes; assay type: cell-based
Neuro-2a and HeLa = experiment: Recovery of LysoTracker Green staining; assay type: cell-based; conditions: cell line not specified; biological triplicates
Outline: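 HeLa and Neuro-2a cells were exposed to the delivery agent, or LLOME as the reference, then washed. LysoTracker was added at increasing intervals after washing, and lysosomal staining was followed over time to find when it returned to the untreated level.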

[2] = cells incubated with reagent, washed and imaged, biological duplicates

SMILES	nuclear translocation of TFEB (TFEB)	toxicity to cells of cell penetration (cells)	uptake of H1 [1]	Chmp1b recruitment (Chmp1b; Neuro-2a)	number of Chmp1b puncta (Chmp1b; [2])	Gal3 recruitment (Galectin-3 (Gal3); Neuro-2a)	Gal3 distribution / puncta (Galectin-3 (Gal3); [2])	additional time to return to a cytoplasmic TFEB distribution (TFEB; after the initial 3h, biological triplicates)	time TFEB nuclear accumulation is steady or rising after treatment (TFEB; biological triplicates)	recovery time of LysoTracker staining (Neuro-2a and HeLa)
CO/C1=C\C(C)=C\[C@@H](C)[C@@H](O)[C@@H](C)C/C(C)=C/C=C/[C@H](OC)[C@@H]([C@@H](C)[C@@H](O)[C@H](C)[C@@]2(O)C[C@@H](O)[C@H](C)[C@@H](C(C)C)O2)OC1=O [bafilomycin]	positive control									
COC(=O)[C@H](CC(C)C)NC(=O)[C@@H](N)CC(C)C [LLOME, L-leucyl-L-leucine methyl ester]	triggered the nuclear translocation of TFEB	delayed loss of viability	stimulated	did not trigger	trigger the recruitment of Chmp1b and Gal3	did not trigger	trigger the recruitment of Chmp1b and Gal3	9 h	3 h	8 h
